Results as given in ChEMBL document CHEMBL1806372, “Cytotoxic ring A-modified steroid analogues derived from Grundmann's ketone” (Eur J Med Chem, 2011).

Columns and labels:
Format in all cases: functional
[1] = system: NCI-H460; test: Cytotoxicity against human NCI-H460 cells after 48 hrs by sulforhodamine B assay; conditions: NCI-H460, 48 h, read-out: LC50 (the source's name)
How it was run: (§1)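 NCI 60 human tumour cell line panel run to the NCI protocol. GI50, TGI and LC50 come from log concentration vs % growth inhibition curves for each cell line. Lines insensitive at the top concentration are reported with ">".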

[2] = system: M14; test: Cytotoxicity against human M14 cells after 48 hrs by sulforhodamine B assay; conditions: M14, 48 h, read-out: LC50 (the source's name); how it was run: as §1
[3] = system: MDA-MB-435; test: Cytotoxicity against human MDA-MB-435 cells after 48 hrs by sulforhodamine B assay; conditions: MDA-MB-435, 48 h, read-out: LC50 (the source's name); how it was run: as §1
[4] = system: SK-MEL-28; test: Cytotoxicity against human SK-MEL-28 cells after 48 hrs by sulforhodamine B assay; conditions: SK-MEL-28, 48 h, read-out: LC50 (the source's name); how it was run: as §1
[5] = system: UACC-62; test: Cytotoxicity against human UACC62 cells after 48 hrs by sulforhodamine B assay; conditions: UACC-62, 48 h, read-out: LC50 (the source's name)
[6] = system: OVCAR-3; test: Cytotoxicity against human OVCAR3 cells after 48 hrs by sulforhodamine B assay; conditions: OVCAR-3, 48 h, read-out: LC50 (the source's name); how it was run: as §1
[7] = system: OVCAR-4; test: Cytotoxicity against human OVCAR4 cells after 48 hrs by sulforhodamine B assay; conditions: OVCAR-4, 48 h, read-out: LC50 (the source's name); how it was run: as §1
[8] = system: NCI/ADR-RES; test: Cytotoxicity against human NCI/ADR-RES cells after 48 hrs by sulforhodamine B assay; conditions: read-out: LC50 (the source's name); how it was run: as §1
[9] = system: TK-10; test: Cytotoxicity against human TK10 cells after 48 hrs by sulforhodamine B assay; conditions: TK-10, 48 h, read-out: LC50 (the source's name)
[10] = system: PC-3; test: Cytotoxicity against human PC3 cells after 48 hrs by sulforhodamine B assay; conditions: PC-3, 48 h, read-out: LC50 (the source's name); how it was run: as §1
[11] = system: MDA-MB-231; test: Cytotoxicity against human MDA-MB-231 cells after 48 hrs by sulforhodamine B assay; conditions: MDA-MB-231, 48 h, read-out: LC50 (the source's name); how it was run: as §1
[12] = system: OVCAR-5; test: Growth inhibition of human OVCAR5 cells after 48 hrs by sulforhodamine B assay; conditions: OVCAR-5, 48 h
How it was run: (§2)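 GI50, TGI and LC50 were derived from log concentration versus % growth inhibition curves for each cell line. GI50 is the concentration giving a 50% decrease in net cell growth. Insensitive lines are reported as greater than the highest concentration.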

[13] = system: SK-OV-3; test: Growth inhibition of human SKOV3 cells after 48 hrs by sulforhodamine B assay; conditions: SK-OV-3, 48 h
How it was run: (§3)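 NCI 60-cell panel five-dose assay. GI50, TGI and LC50 are derived from log concentration versus % growth inhibition curves. Cell lines insensitive at the top concentration are given a ">" prefix.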

[14] = system: A498; test: Growth inhibition of human A498 cells after 48 hrs by sulforhodamine B assay; conditions: A498, 48 h
How it was run: (§4)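 From log concentration versus % growth curves, GI50 (50% decrease in net growth), TGI (total growth inhibition) and LC50 (net 50% loss of initial cells) are derived for each line.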

[15] = system: CAKI-1; test: Growth inhibition of human Caki1 cells after 48 hrs by sulforhodamine B assay; conditions: CAKI-1, 48 h; how it was run: as §4
[16] = system: SN12C; test: Growth inhibition of human SN12C cells after 48 hrs by sulforhodamine B assay; how it was run: as §3
[17] = system: DU-145; test: Growth inhibition of human DU145 cells after 48 hrs by sulforhodamine B assay; conditions: DU-145, 48 h; how it was run: as §4
[18] = system: MCF7; test: Growth inhibition of human MCF7 cells after 48 hrs by sulforhodamine B assay; conditions: MCF7, 48 h; how it was run: as §2
[19] = system: T47D; test: Growth inhibition of human T47D cells after 48 hrs by sulforhodamine B assay; how it was run: as §3
[20] = system: MOLT-4; test: Cytotoxicity against human MOLT4 cells after 48 hrs by sulforhodamine B assay; conditions: MOLT-4, 48 h, read-out: LC50 (the source's name); how it was run: as §1
[21] = system: EKVX; test: Cytotoxicity against human EKVX cells after 48 hrs by sulforhodamine B assay; conditions: read-out: LC50 (the source's name); how it was run: as §1
[22] = system: HOP-62; test: Cytotoxicity against human HOP62 cells after 48 hrs by sulforhodamine B assay; conditions: HOP-62, 48 h, read-out: LC50 (the source's name); how it was run: as §1
[23] = system: NCI-H226; test: Cytotoxicity against human NCI-H226 cells after 48 hrs by sulforhodamine B assay; conditions: NCI-H226, 48 h, read-out: LC50 (the source's name); how it was run: as §1
[24] = system: NCI-H23; test: Cytotoxicity against human NCI-H23 cells after 48 hrs by sulforhodamine B assay; conditions: NCI-H23, 48 h, read-out: LC50 (the source's name); how it was run: as §1
[25] = system: NCI-H322M; test: Cytotoxicity against human NCI-H322M cells after 48 hrs by sulforhodamine B assay; conditions: read-out: LC50 (the source's name); how it was run: as §1
[26] = system: K562; test: Growth inhibition of human K562 cells after 48 hrs by sulforhodamine B assay; conditions: K562, 48 h; how it was run: as §4
[27] = system: RPMI-8226; test: Growth inhibition of human RPMI8226 cells after 48 hrs by sulforhodamine B assay; conditions: RPMI-8226, 48 h; how it was run: as §2
[28] = system: SR; test: Growth inhibition of human SR cells after 48 hrs by sulforhodamine B assay; how it was run: as §3
[29] = system: NCI-H226; test: Growth inhibition of human NCI-H226 cells after 48 hrs by sulforhodamine B assay; conditions: NCI-H226, 48 h; how it was run: as §2
[30] = system: NCI-H522; test: Growth inhibition of human NCI-H522 cells after 48 hrs by sulforhodamine B assay; conditions: NCI-H522, 48 h; how it was run: as §2
[31] = system: HCT-116; test: Growth inhibition of human HCT116 cells after 48 hrs by sulforhodamine B assay; conditions: HCT-116, 48 h; how it was run: as §4
[32] = system: HCT-15; test: Growth inhibition of human HCT15 cells after 48 hrs by sulforhodamine B assay; conditions: HCT-15, 48 h; how it was run: as §4
[33] = system: SF-268; test: Growth inhibition of human SF268 cells after 48 hrs by sulforhodamine B assay; conditions: SF-268, 48 h; how it was run: as §2
[34] = system: SF-295; test: Growth inhibition of human SF295 cells after 48 hrs by sulforhodamine B assay; conditions: SF-295, 48 h; how it was run: as §2
[35] = system: LOX IMVI; test: Growth inhibition of human LOXIMVI cells after 48 hrs by sulforhodamine B assay; how it was run: as §4
[36] = system: UACC-257; test: Growth inhibition of human UACC257 cells after 48 hrs by sulforhodamine B assay; conditions: UACC-257, 48 h; how it was run: as §3

Compound: CC(C)CCC[C@@H](C)[C@H]1CC[C@H]2C3=CC[C@@H]4C(=O)C=CC(=O)[C@@H]4[C@@H]3CC[C@]12C
- CC50 [1]: > 100000 nM
- CC50 [2]: > 100000 nM
- CC50 [3]: > 100000 nM
- CC50 [4]: > 100000 nM
- CC50 [5]: > 100000 nM
- CC50 [6]: > 100000 nM
- CC50 [7]: > 2650 nM
- CC50 [8]: > 100000 nM
- CC50 [9]: > 100000 nM
- CC50 [10]: > 100000 nM
- CC50 [11]: > 100000 nM
- GI50 [12]: 212 nM
- TGI [12]: > 100000 nM
- GI50 [13]: 688 nM
- GI50 [14]: 384 nM
- TGI [14]: 1120 nM
- GI50 [15]: 279 nM
- TGI [15]: 633 nM
- GI50 [16]: 269 nM
- TGI [16]: > 100000 nM
- GI50 [17]: 632 nM
- TGI [17]: > 100000 nM
- GI50 [18]: 112 nM
- TGI [18]: 757 nM
- GI50 [19]: 337 nM
- TGI [19]: > 100000 nM
- CC50 [20]: > 100000 nM
- CC50 [21]: > 100000 nM
- CC50 [22]: > 100000 nM
- CC50 [23]: > 100000 nM
- CC50 [24]: > 100000 nM
- CC50 [25]: > 100000 nM
- GI50 [26]: 249 nM
- TGI [26]: > 100000 nM
- GI50 [27]: 107 nM
- TGI [27]: 2230 nM
- GI50 [28]: 207 nM
- TGI [28]: > 100000 nM
- GI50 [29]: 480 nM
- GI50 [30]: 803 nM
- TGI [30]: > 100000 nM
- GI50 [31]: 55 nM
- TGI [31]: 1030 nM
- GI50 [32]: 212 nM
- GI50 [33]: 566 nM
- TGI [33]: > 100000 nM
- GI50 [34]: 141 nM
- TGI [34]: 539 nM
- GI50 [35]: 227 nM
- TGI [35]: 1170 nM
- GI50 [36]: 230 nM
- TGI [36]: 610 nM

Compound: CC(C)CCC[C@@H](C)[C@H]1CC[C@H]2C3=CCn4c(=O)ccc(=O)n4[C@@H]3CC[C@]12C
- CC50 [1]: 5730 nM
- CC50 [2]: 3320 nM
- CC50 [3]: 7680 nM
- CC50 [4]: 4140 nM
- CC50 [5]: 5450 nM
- CC50 [6]: 4780 nM
- CC50 [7]: 5630 nM
- CC50 [8]: 2280 nM
- CC50 [9]: 3600 nM
- CC50 [10]: 4830 nM
- CC50 [11]: 6250 nM
- GI50 [12]: 1050 nM
- TGI [12]: 2870 nM
- GI50 [13]: 1630 nM
- TGI [13]: 2990 nM
- GI50 [14]: 1060 nM
- TGI [14]: 2270 nM
- GI50 [15]: 179 nM
- TGI [15]: 577 nM
- GI50 [16]: 388 nM
- TGI [16]: 1690 nM
- GI50 [17]: 1040 nM
- TGI [17]: 2260 nM
- GI50 [18]: 285 nM
- TGI [18]: 1240 nM
- GI50 [19]: 255 nM
- TGI [19]: 1620 nM
- CC50 [20]: > 100000 nM
- CC50 [21]: 7330 nM
- CC50 [22]: 5330 nM
- CC50 [23]: 8330 nM
- CC50 [24]: 9000 nM
- CC50 [25]: 5840 nM
- GI50 [26]: 309 nM
- TGI [26]: 2020 nM
- GI50 [27]: 181 nM
- TGI [27]: 601 nM
- GI50 [28]: 137 nM
- TGI [28]: 758 nM
- GI50 [29]: 1270 nM
- TGI [29]: 3260 nM
- GI50 [30]: 175 nM
- TGI [30]: 459 nM
- GI50 [31]: 142 nM
- TGI [31]: 291 nM
- GI50 [32]: 418 nM
- TGI [32]: 2220 nM
- GI50 [33]: 1460 nM
- TGI [33]: 2880 nM
- GI50 [34]: 110 nM
- TGI [34]: 627 nM
- GI50 [35]: 288 nM
- TGI [35]: 1050 nM
- GI50 [36]: 433 nM
- TGI [36]: 1550 nM
